Reference: ChEMBL document CHEMBL3271979, “Inhibition of solid tumors by nitrosoureas. 1. Lewis lung carcinoma” (1977)
The source made the active and inactive calls. No cut-off for these calls is given here.

Columns and labels:
[1] = Antitumor activity against mouse early Lewis lung carcinoma allografted in BDF1 mouse assessed as increase in host life span at 15 mg/kg, ip administered as single dose on 1 or 2 days post-tumor implantation; format: functional; settings: route intraperitoneal
Procedure, shortened: (§1)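 BDF1 mice (C57Blk/6 × DBA/2) implanted sc by trocar with ~40 mg Lewis lung tumor fragments from bacteriologically sterile donor tumors. Single ip dose on day 1 or 2, as a solution or suspension in water (CMC or gum acacia) or saline (HPC or Tween 80). Read-out is […]. Same-dose toxicity controls were run in nontumor-bearing mice.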

[2] = Antitumor activity against mouse early Lewis lung carcinoma allografted in BDF1 mouse assessed as increase in host life span at 10 mg/kg, ip administered as single dose on 1 or 2 days post-tumor implantation; format: functional; settings: route intraperitoneal
Procedure, shortened: (§2)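 Early disease: BDF1 mice carrying sc trocar implants of about 40 mg Lewis lung fragments. One ip dose given on day 1 or 2 after implant, in distilled water or saline, at ≤0.5 ml. Endpoints were % increase in life-span of dying animals and delay in days for the primary tumor to reach 1 g. Untreated controls served as reference.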

[3] = Antitumor activity against mouse early Lewis lung carcinoma allografted in BDF1 mouse assessed as time delay in tumor growth at 15 mg/kg, ip administered as single dose on 1 or 2 days post-tumor implantation; format: functional; settings: route intraperitoneal
Procedure, shortened: (§3)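 BDF1 mice (C57Blk/6 × DBA/2) implanted sc by trocar with ~40 mg Lewis lung tumor fragments from bacteriologically sterile donors. A single ip dose was given on day 1 or 2, as a solution or suspension in water or saline with suspending agent, at ≤0.5 ml. Tumors were measured by caliper at least twice weekly, with weight = ab²/2. Delay was taken as the days for the tumor to reach 1 g.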

Mus musculus [4] = test: Antitumor activity against mouse advanced Lewis lung carcinoma allografted in BDF1 mouse assessed as disease cure at 22 mg/kg, ip administered as single dose on 7th day post-tumor implantation measured for 80 days post-drug treatment; format: functional, organism-based; set-up: dose 22 mg/kg
Procedure, shortened: (§4)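 BDF1 mice (C57Blk/6 × DBA/2) implanted sc by trocar with Lewis lung tumor fragments of about 40 mg, taken only from bacteriologically sterile donor tumors. Mice bearing tumors of about 400 mg (day 6-7) were selected. Each received a single ip dose on day 7, at or below the LD10 in normal mice. Groups were of 10 mice. Tumor weight was taken from calipers as w = ab²/2, measured at least twice weekly. Matched non-tumor mice served as toxicity controls.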

[5] = Antitumor activity against mouse advanced Lewis lung carcinoma allografted in BDF1 mouse assessed as increase in host life span at 22 mg/kg, ip administered as single dose on 7th day post-tumor implantation; format: functional; settings: route intraperitoneal
Procedure, shortened: (§5)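 BDF1 mice (C57Blk/6 × DBA/2) implanted sc by trocar with about 40 mg Lewis lung tumor fragments from bacteriologically sterile donors. Advanced-disease groups held tumors of about 400 mg by day 6-7, sized by caliper (w = ab²/2). Single ip injection on day 7, in water or saline vehicle, at or below the LD10 in normal mice. Tumors measured at least twice weekly.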

[6] = Antitumor activity against mouse early Lewis lung carcinoma allografted in BDF1 mouse assessed as time delay in tumor growth at 10 mg/kg, ip administered as single dose on 1 or 2 days post-tumor implantation; format: functional; settings: route intraperitoneal
Procedure, shortened: (§6)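 Sc trocar implants of about 40 mg Lewis lung fragments in BDF1 mice. A single ip injection was given on day 1 or 2, in water or physiological saline, at ≤0.5 ml. Tumor size came from caliper length and width as w = ab²/2, measured at least twice weekly. Growth delay is the extra days taken to reach 1 g, compared with untreated controls.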

[7] = Antitumor activity against mouse early Lewis lung carcinoma allografted in ip dosed BDF1 mouse assessed as disease cure administered as single dose on 1 or 2 days post-tumor implantation measured for 80 days post-drug treatment; format: functional
Procedure, shortened: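 BDF1 mice implanted sc by trocar with ~40 mg Lewis lung fragments from sterile donor tumors. A single ip dose was given on day 1 or 2 after implant, in water or saline vehicle. Cures were scored in animals observed for at least 80 days after treatment. Drug-toxicity controls were matched non-tumor-bearing mice monitored for body weight and deaths.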

[8] = Ratio of ED50 for antitumor activity against mouse L1210 cells allografted in ip dosed mouse to LD10 for mouse
Mus musculus [9] = test: Antitumor activity against mouse advanced Lewis lung carcinoma allografted in ip dosed BDF1 mouse assessed as complete regression of established tumor administered as single dose on day 6 or 7 post-tumor implantation; format: functional, organism-based; procedure, shortened: as §4
Mus musculus [10] = test: Antitumor activity against mouse advanced Lewis lung carcinoma allografted in ip dosed BDF1 mouse assessed as disease cure administered as single dose on day 6 or 7 post-tumor implantation; format: functional, organism-based; procedure, shortened: as §4
[11] = Antitumor activity against mouse early Lewis lung carcinoma allografted in BDF1 mouse assessed as increase in host life span at 148 mg/kg, ip administered as single dose on 1 or 2 days post-tumor implantation; format: functional; settings: route intraperitoneal; procedure, shortened: as §1
[12] = Antitumor activity against mouse early Lewis lung carcinoma allografted in BDF1 mouse assessed as increase in host life span at 99 mg/kg, ip administered as single dose on 1 or 2 days post-tumor implantation; format: functional; settings: route intraperitoneal; procedure, shortened: as §1
[13] = Antitumor activity against mouse early Lewis lung carcinoma allografted in BDF1 mouse assessed as time delay in tumor growth at 148 mg/kg, ip administered as single dose on 1 or 2 days post-tumor implantation; format: functional; settings: route intraperitoneal; procedure, shortened: as §3
[14] = Antitumor activity against mouse early Lewis lung carcinoma allografted in BDF1 mouse assessed as time delay in tumor growth at 99 mg/kg, ip administered as single dose on 1 or 2 days post-tumor implantation; format: functional; settings: route intraperitoneal; procedure, shortened: as §3
Mus musculus [15] = test: Antitumor activity against mouse advanced Lewis lung carcinoma allografted in BDF1 mouse assessed as disease cure at 44 mg/kg, ip administered as single dose on 7th day post-tumor implantation measured for 80 days post-drug treatment; format: functional, organism-based; set-up: dose 44 mg/kg; procedure, shortened: as §4
[16] = Antitumor activity against mouse advanced Lewis lung carcinoma allografted in BDF1 mouse assessed as increase in host life span at 44 mg/kg, ip administered as single dose on 7th day post-tumor implantation; format: functional; settings: route intraperitoneal; procedure, shortened: as §5
[17] = Antitumor activity against mouse early Lewis lung carcinoma allografted in BDF1 mouse assessed as increase in host life span at 315 mg/kg, ip administered as single dose on 1 or 2 days post-tumor implantation; format: functional; settings: route intraperitoneal; procedure, shortened: as §1
[18] = Antitumor activity against mouse early Lewis lung carcinoma allografted in BDF1 mouse assessed as increase in host life span at 210 mg/kg, ip administered as single dose on 1 or 2 days post-tumor implantation; format: functional; settings: route intraperitoneal; procedure, shortened: as §1
[19] = Antitumor activity against mouse early Lewis lung carcinoma allografted in BDF1 mouse assessed as time delay in tumor growth at 315 mg/kg, ip administered as single dose on 1 or 2 days post-tumor implantation; format: functional; settings: route intraperitoneal; procedure, shortened: as §3
[20] = Antitumor activity against mouse early Lewis lung carcinoma allografted in BDF1 mouse assessed as time delay in tumor growth at 210 mg/kg, ip administered as single dose on 1 or 2 days post-tumor implantation; format: functional; settings: route intraperitoneal; procedure, shortened: as §3
Mus musculus [21] = test: Antitumor activity against mouse advanced Lewis lung carcinoma allografted in BDF1 mouse assessed as disease cure at 316 mg/kg, ip administered as single dose on 7th day post-tumor implantation measured for 80 days post-drug treatment; format: functional, organism-based; set-up: dose 316 mg/kg; procedure, shortened: as §4
[22] = Antitumor activity against mouse advanced Lewis lung carcinoma allografted in BDF1 mouse assessed as increase in host life span at 316 mg/kg, ip administered as single dose on 7th day post-tumor implantation; format: functional; settings: route intraperitoneal; procedure, shortened: as §5
[23] = Antitumor activity against mouse early Lewis lung carcinoma allografted in BDF1 mouse assessed as increase in host life span at 17 mg/kg, ip administered as single dose on 1 or 2 days post-tumor implantation; format: functional; settings: route intraperitoneal; procedure, shortened: as §1
[24] = Antitumor activity against mouse early Lewis lung carcinoma allografted in BDF1 mouse assessed as increase in host life span at 11 mg/kg, ip administered as single dose on 1 or 2 days post-tumor implantation; format: functional; settings: route intraperitoneal; procedure, shortened: as §2
[25] = Antitumor activity against mouse early Lewis lung carcinoma allografted in BDF1 mouse assessed as time delay in tumor growth at 17 mg/kg, ip administered as single dose on 1 or 2 days post-tumor implantation; format: functional; settings: route intraperitoneal; procedure, shortened: as §3
[26] = Antitumor activity against mouse early Lewis lung carcinoma allografted in BDF1 mouse assessed as time delay in tumor growth at 11 mg/kg, ip administered as single dose on 1 or 2 days post-tumor implantation; format: functional; settings: route intraperitoneal; procedure, shortened: as §6
Mus musculus [27] = test: Antitumor activity against mouse advanced Lewis lung carcinoma allografted in BDF1 mouse assessed as disease cure at 15 mg/kg, ip administered as single dose on 7th day post-tumor implantation measured for 80 days post-drug treatment; format: functional, organism-based; set-up: dose 15 mg/kg; procedure, shortened: as §4
[28] = Antitumor activity against mouse advanced Lewis lung carcinoma allografted in BDF1 mouse assessed as increase in host life span at 15 mg/kg, ip administered as single dose on 7th day post-tumor implantation; format: functional; settings: route intraperitoneal; procedure, shortened: as §5
[29] = Antitumor activity against mouse advanced Lewis lung carcinoma allografted in ip dosed BDF1 mouse assessed as increase in host lifespan administered as single dose on day 6 or 7 post-tumor implantation; format: functional
Procedure, shortened: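 Advanced Lewis lung model: about 40 mg fragments implanted sc by trocar into BDF1 mice, and mice with tumors of about 400 mg (day 6-7) selected. Tumor weight from calipers, w = ab²/2. Agent given as one ip dose in distilled water or physiological saline. Nontumor-bearing mice received matching doses as toxicity controls.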

O=NN(CCCl)C(=O)NC1CSCSC1
ILS at 15 mg/kg [1]: 42%
ILS at 10 mg/kg [2]: 24%
Time [3]: 4.5 days
Activity (Mus musculus [4]): inactive
ILS at 22 mg/kg [5]: 36%
Time [6]: 3.5 days
Activity [7]: 10%
Ratio [8]: 0.3
inhibition (Mus musculus [9]): Active
Activity (Mus musculus [10]): inactive

C[C@H]1CC[C@H](NC(=O)N(CCF)N=O)CC1
ILS at 148 mg/kg [11]: 0%
ILS at 99 mg/kg [12]: 34%
Time [13]: 1.4 days
Time [14]: 2.6 days
Activity (Mus musculus [15]): inactive
ILS at 44 mg/kg [16]: 94%
Activity [7]: 10%
Ratio [8]: 0.6
inhibition (Mus musculus [9]): Active
Activity (Mus musculus [10]): inactive

CC(C)(C)[C@H]1CC[C@H](NC(=O)N(CCCl)N=O)CC1
ILS at 315 mg/kg [17]: 19%
ILS at 210 mg/kg [18]: 24%
Time [19]: 22 days
Time [20]: 4.1 days
Activity (Mus musculus [21]): inactive
ILS at 316 mg/kg [22]: 41%
Activity [7]: 10%
Ratio [8]: 0.6
inhibition (Mus musculus [9]): Active
Activity (Mus musculus [10]): inactive

O=NN(CCCl)C(=O)NC1CCC(=O)NC1=O (stereo unspecified)
ILS at 17 mg/kg [23]: 28%
ILS at 11 mg/kg [24]: 32%
Time [25]: 3.8 days
Time [26]: 1.4 days
Activity (Mus musculus [27]): inactive
ILS at 15 mg/kg [28]: 49%
Activity [7]: 10%
Ratio [8]: 0.4
inhibition (Mus musculus [9]): Active
Activity (Mus musculus [10]): inactive
ILS [29]: >25%
